# Assay results from ChEMBL document CHEMBL1143581, “Cationic chalcone antibiotics. Design, synthesis, and mechanism of action” (2005).
# Calls of active or inactive are those of the source. No cut-off for these calls is given here.
# Columns and labels:
# Enterococcus faecium [1] = experiment: Minimum inhibitory concentration against Enterococcus faecium […]; format: functional
# Staphylococcus aureus [2] = experiment: Minimum inhibitory concentration against Staphylococcus aureus ATCC 33591 (resistant to methicillin); format: functional
# Enterococcus faecium [3] = experiment: Minimum inhibitory concentration against Enterococcus faecium 17501 (vancomycin-resistant clinical isolate); format: functional
# Escherichia coli [4] = experiment: Minimum inhibitory concentration against Escherichia coli ATCC 25922; format: functional
# Outline: (§1)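 Broth microdilution per NCCLS in Mueller-Hinton medium, run in triplicate, with an added uninoculated compound dilution series in case of precipitation. MIC read as the lowest concentration preventing visible growth; reported values are the mean of three experiments.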
# Enterococcus faecium [5] = experiment: Minimum inhibitory concentration against Enterococcus faecium […]; NA=not active; format: functional, organism-based; outline: as §1
# Enterococcus faecium [6] = experiment: Minimum inhibitory concentration against Enterococcus faecium 17501 (vancomycin-resistant clinical isolate); NA=not active; format: functional, organism-based
# Staphylococcus aureus [7] = experiment: Minimum inhibitory concentration against Staphylococcus aureus ATCC 33591 (resistant to methicillin); NA=not active; format: functional, organism-based
# [8] = Percent lysis of human erythrocytes after exposed to test compound was measured as hemolysis; format: functional
# Staphylococcus aureus [9] = experiment: Effect on bacterial membrane integrity was determined by using SYTO9 green fluorescent […]; format: functional, Bacteria
# Outline: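 Incubated 15 min at 37 °C with agitation, then resuspended to OD600 ~0.4 and stained with BacLight (SYTO-9/propidium iodide) 15 min dark. Excitation 485 nm, emission 530/630 nm; green/red ratio normalized to untreated control.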
# Escherichia coli [10] = experiment: (§2) Minimum inhibitory concentration against Escherichia coli ATCC 25922; NA=not active; format: functional, organism-based
# Escherichia coli [11] = experiment: as §2; format: functional, organism-based; outline: as §1; remark: listed apart in the source
compound,measurement,setting,value
COc1ccc(C(=O)/C=C/c2cc(C)ccc2OCCN(C)C)c(F)c1,MIC,Enterococcus faecium [1],150 µM
same,MIC,Staphylococcus aureus [2],75 µM
same,MIC,Enterococcus faecium [3],150 µM
Cc1cc(C)cc(-c2ccc(OCCN(C)C)c(/C=C/C(=O)c3ccccc3OCCN(C)C)c2)c1,MIC,Enterococcus faecium [1],10 µM
same,MIC,Staphylococcus aureus [2],10 µM
same,MIC,Escherichia coli [4],40 µM
same,MIC,Enterococcus faecium [3],10 µM
COc1ccc(C(=O)/C=C/c2cc(-c3ccccc3OC)ccc2N2CC[N+](C)(C)CC2)c(F)c1,MIC,Staphylococcus aureus [2],10 µM
COc1ccc(C(=O)/C=C/c2cc(-c3ccccc3C(F)(F)F)ccc2N2CCN(C)CC2)c(F)c1,MIC,Enterococcus faecium [1],20 µM
same,MIC,Staphylococcus aureus [2],5 µM
same,MIC,Enterococcus faecium [3],10 µM
CN(C)CCNc1ccc(C(=O)/C=C/c2ccc(Oc3ccccc3)cc2)cc1,MIC,Enterococcus faecium [1],5 µM
same,MIC,Staphylococcus aureus [2],20 µM
same,MIC,Enterococcus faecium [3],20 µM
COc1ccc(C(=O)/C=C/c2cc(-c3cc(C)cc(C)c3)ccc2OCCN(C)C)cc1CN(C)C,MIC,Enterococcus faecium [1],20 µM
same,MIC,Staphylococcus aureus [2],20 µM
same,MIC,Escherichia coli [4],40 µM
same,MIC,Enterococcus faecium [3],20 µM
COc1ccc(C(=O)/C=C/c2cc(-c3cccc(C(F)(F)F)c3)ccc2N2CCN(C)CC2)c(F)c1,MIC,Enterococcus faecium [1],10 µM
same,MIC,Staphylococcus aureus [2],5 µM
same,MIC,Enterococcus faecium [3],5 µM
Cc1cc(C)cc(-c2ccc(OCCN(C)C)c(/C=C/C(=O)c3ccc(CN(C)C)cc3)c2)c1,MIC,Enterococcus faecium [1],20 µM
same,MIC,Staphylococcus aureus [2],5 µM
same,MIC,Escherichia coli [4],20 µM
same,MIC,Enterococcus faecium [3],10 µM
CN(C)CCNc1cccc(C(=O)/C=C/c2cc(-c3ccccc3)ccc2N2CCN(C)CC2)c1,MIC,Enterococcus faecium [1],40 µM
same,MIC,Staphylococcus aureus [2],20 µM
same,MIC,Escherichia coli [4],20 µM
same,MIC,Enterococcus faecium [3],20 µM
CN(C)CCNc1ccc(/C=C/C(=O)c2ccc(Oc3ccccc3)cc2)cc1,MIC,Enterococcus faecium [1],10 µM
same,MIC,Staphylococcus aureus [2],20 µM
same,MIC,Enterococcus faecium [3],20 µM
CN(C)CCNc1cccc(C(=O)/C=C/c2ccc(-c3ccccc3)cc2N2CCN(C)CC2)c1,MIC,Enterococcus faecium [1],40 µM
same,MIC,Staphylococcus aureus [2],20 µM
same,MIC,Escherichia coli [4],40 µM
same,MIC,Enterococcus faecium [3],40 µM
COc1ccc(C(=O)/C=C/c2cc(-c3ccc(C(F)(F)F)cc3)ccc2N2CCN(C)CC2)c(F)c1,MIC,Enterococcus faecium [5],inactive
same,MIC,Enterococcus faecium [6],inactive
same,MIC,Staphylococcus aureus [7],inactive
O=C(O)c1cn(C2CC2)c2cc(N3CCNCC3)c(F)cc2c1=O [CIPROFLOXACIN],Hemolysis,[8],0%
same,Membrane integrity,Staphylococcus aureus [9],102%
same,MIC,Staphylococcus aureus [2],2 µM
CN(C)CCNc1ccc(C(=O)/C=C/c2ccc(Cl)cc2)cc1,MIC,Enterococcus faecium [1],75 µM
same,MIC,Staphylococcus aureus [2],75 µM
same,MIC,Enterococcus faecium [3],75 µM
Cc1cc(C)cc(-c2ccc(OCCN(C)C)c(/C=C/C(=O)c3ccc(OCCN(C)C)cc3)c2)c1,MIC,Enterococcus faecium [1],20 µM
same,MIC,Staphylococcus aureus [2],10 µM
same,MIC,Escherichia coli [4],40 µM
same,MIC,Enterococcus faecium [3],10 µM
Cc1cc(C)cc(-c2ccc(OCCN(C)C)c(/C=C/C(=O)c3cccc(N)c3)c2)c1,MIC,Enterococcus faecium [1],10 µM
same,MIC,Staphylococcus aureus [2],10 µM
same,MIC,Escherichia coli [10],inactive
same,MIC,Enterococcus faecium [3],10 µM
Cc1cc(C)cc(-c2ccc(OCCN(C)C)c(/C=C/C(=O)c3ccccc3N)c2)c1,MIC,Enterococcus faecium [1],10 µM
same,MIC,Staphylococcus aureus [2],5 µM
same,MIC,Enterococcus faecium [3],5 µM
same,MIC,Escherichia coli [11],inactive
CN(C)CCNc1cccc(C(=O)/C=C/c2ccc(N3CCN(C)CC3)c(-c3ccccc3)c2)c1,MIC,Enterococcus faecium [1],150 µM
same,MIC,Staphylococcus aureus [2],75 µM
same,MIC,Escherichia coli [10],inactive
same,MIC,Enterococcus faecium [3],75 µM
CN(C)CCNc1cccc(C(=O)/C=C/c2ccc(Cl)cc2Cl)c1,MIC,Enterococcus faecium [1],40 µM
same,MIC,Staphylococcus aureus [2],40 µM
same,MIC,Enterococcus faecium [3],40 µM
CN(C)CCOc1ccc(C(=O)/C=C/c2ccc(Cl)cc2Cl)cc1,Hemolysis,[8],100%
same,MIC,Enterococcus faecium [1],40 µM
same,Membrane integrity,Staphylococcus aureus [9],0%
same,MIC,Staphylococcus aureus [2],40 µM
same,MIC,Enterococcus faecium [3],40 µM
Cc1cc(C)cc(-c2ccc(N(C)CCN(C)C)c(/C=C/C(=O)c3cccc(NCCN(C)C)c3)c2)c1,MIC,Enterococcus faecium [1],10 µM
same,MIC,Staphylococcus aureus [2],10 µM
same,MIC,Escherichia coli [4],20 µM
same,MIC,Enterococcus faecium [3],10 µM
COc1ccc(C(=O)/C=C/c2cc(-c3ccccc3)ccc2OCCN(C)C)c(F)c1,MIC,Enterococcus faecium [1],10 µM
same,MIC,Staphylococcus aureus [2],5 µM
same,MIC,Enterococcus faecium [3],10 µM
Cc1cc(C)cc(-c2ccc(OCCN(C)C)c(/C=C/C(=O)c3ccc(NCCN(C)C)cc3)c2)c1,MIC,Enterococcus faecium [1],20 µM
same,MIC,Staphylococcus aureus [2],10 µM
same,MIC,Escherichia coli [4],20 µM
same,MIC,Enterococcus faecium [3],10 µM
Cc1cc(C)cc(-c2ccc(OCCN(C)C)c(/C=C/C(=O)c3cccc(CN(C)C)c3)c2)c1,MIC,Enterococcus faecium [1],10 µM
same,MIC,Staphylococcus aureus [2],10 µM
same,MIC,Escherichia coli [4],40 µM
same,MIC,Enterococcus faecium [3],10 µM
Cc1cc(C)cc(-c2ccc(N3CCNCC3)c(/C=C/C(=O)c3cccc(NCCN(C)C)c3)c2)c1,Hemolysis,[8],0%
same,MIC,Enterococcus faecium [1],5 µM
same,Membrane integrity,Staphylococcus aureus [9],3%
same,MIC,Staphylococcus aureus [2],2 µM
same,MIC,Escherichia coli [4],5 µM
same,MIC,Enterococcus faecium [3],5 µM
CN(C)CCNc1ccccc1C(=O)/C=C/c1ccc(Cl)cc1Cl,MIC,Enterococcus faecium [1],75 µM
same,MIC,Staphylococcus aureus [2],40 µM
same,MIC,Enterococcus faecium [3],40 µM
